From ChEMBL document CHEMBL1158355, “Novel pyridazine derivatives: Synthesis and antimicrobial activity evaluation” (2009) come the findings set out here.

SMILES strings stand for the structures.

Common to all, as to type: functional
The subject of test [1] is Enterococcus faecalis. The test can be described thus: Antibacterial activity against Streptococcus faecalis at 20 mg/mL by agar diffusion method. Summed up: (§1)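 Agar diffusion assay with test solutions at 20 mg/mL in DMSO, run alongside tetracycline as reference. Read-out is the diameter of the inhibition zone in mm, reported as an average.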
In general terms: In agar diffusion tests the substance spreads into inoculated agar from a disc or well.

Test [2] has as its system Escherichia coli. The test can be described thus: Antibacterial activity against Escherichia coli at 20 mg/mL by agar diffusion method. Summed up: as §1
The test system of test [3] is Pseudomonas aeruginosa. As to the kind of experiment: Antibacterial activity against Pseudomonas aeruginosa at 20 mg/mL by agar diffusion method. The method, boiled down: as §1
In test [4] the test system is Staphylococcus aureus. The test can be described thus: Antibacterial activity against Staphylococcus aureus at 20 mg/mL by agar diffusion method. Summed up: as §1

As to `COc1ccc(-c2cc(Cc3ccccc3OC)/c(=N/N=C/C(O)C(O)C(O)CO)[nH]n2)cc1` (configuration not stated), the diameter of the inhibition zone (DIZ) in test [1] is 12 mm; in test [2], 12 mm; in test [3], 11 mm; in test [4] it was 12 mm.

Consider `COc1ccc(-c2cc(Cc3ccccc3OC)/c(=N/N=C/C(O)C(O)C(O)C(O)CO)[nH]n2)cc1` (configuration not stated), for which the diameter of the inhibition zone (DIZ) was found to be 15 mm in test [1], 15 mm in test [2], 14 mm in test [3] and 16 mm in test [4].

For `CN(C)[C@@H]1C(O)=C(C(N)=O)C(=O)[C@@]2(O)C(O)=C3C(=O)c4c(O)cccc4[C@@](C)(O)[C@H]3C[C@@H]12` [TETRACYCLINE], the diameter of the inhibition zone (DIZ) turned out to be 26 mm in test [1], 22 mm in test [2], 24 mm in test [3] and 20 mm in test [4].

Regarding `COc1ccccc1Cc1cc(-c2ccccc2)n[nH]/c1=N/N=C/c1ccc(OCCOc2ccc(C=O)cc2)cc1`, the diameter of the inhibition zone (DIZ) in test [1] turned out to be 12 mm; in test [2], 12 mm; in test [3] it was 13 mm; in test [4] it was 14 mm.

Consider `COc1ccccc1Cc1cc(-c2ccccc2)n[nH]/c1=N\N=C(c1ccccc1)c1ccccc1`, for which the diameter of the inhibition zone (DIZ) in test [1] came out at 13 mm; in test [2], 12 mm; in test [3], 13 mm; in test [4], 13 mm.

Regarding `COc1ccc(-c2cc(Cc3ccccc3OC)/c(=N/N=C/c3ccc(O)c(OC)c3)[nH]n2)cc1`, the diameter of the inhibition zone (DIZ) stood at 12 mm in test [1], 12 mm in test [2], 13 mm in test [3] and 12 mm in test [4].

Regarding `COc1ccc(-c2cc(Cc3ccccc3OC)/c(=N/N=C/c3ccc(OC(C)=O)c(OC)c3)[nH]n2)cc1`, the diameter of the inhibition zone (DIZ) amounted to 13 mm in test [1], 15 mm in test [2], 12 mm in test [3] and 14 mm in test [4].

Consider `COc1ccccc1Cc1cc(-c2ccccc2)n[nH]/c1=N/N=C/c1cc(OC)c(OCCOc2c(OC)cc(C=O)cc2OC)c(OC)c1`, for which the diameter of the inhibition zone (DIZ) in test [1] came out at 13 mm; in test [2], 12 mm; in test [3], 14 mm; in test [4] it was 14 mm.

Take `COc1ccccc1Cc1cc(-c2ccc(C)cc2)n[nH]\c1=N/N=C(C)/C(C)=N/N=c1/[nH]nc(-c2ccc(C)cc2)cc1Cc1ccccc1OC`: the diameter of the inhibition zone (DIZ) in test [1] stood at 13 mm; in test [2] it was 13 mm; in test [3] it was 14 mm; in test [4] it was 14 mm.

Consider `COc1ccc(-c2cc(Cc3ccccc3OC)/c(=N\N=C\C(OC(C)=O)C(OC(C)=O)C(OC(C)=O)C(COC(C)=O)OC(C)=O)[nH]n2)cc1` (configuration not stated), for which the diameter of the inhibition zone (DIZ) in test [1] was determined as 14 mm; in test [2] it was 14 mm; in test [3], 13 mm; in test [4], 13 mm.

Regarding `COc1ccccc1Cc1cc(-c2ccc(Cl)cc2)n[nH]/c1=N/N=C/c1ccc(OCCOc2ccc(C=O)cc2OC)c(OC)c1`, the diameter of the inhibition zone (DIZ) in test [1] is 12 mm; in test [2], 13 mm; in test [3], 13 mm; in test [4], 12 mm.

With `COc1ccccc1Cc1cc(-c2ccccc2)n[nH]/c1=N\N=C(C)C`, the diameter of the inhibition zone (DIZ) in test [1] is 16 mm; in test [2], 15 mm; in test [3], 15 mm; in test [4], 16 mm.

With `COc1ccc(-c2cc(Cc3ccccc3OC)/c(=N\N=C\c3ccc(OCCOc4ccc(C=O)cc4OC)c(OC)c3)[nH]n2)cc1`, the diameter of the inhibition zone (DIZ) in test [1] worked out at 10 mm; in test [2], 11 mm; in test [3], 10 mm; in test [4], 10 mm.

Take `COc1ccccc1Cc1cc(-c2ccccc2)n[nH]/c1=N\N=C(/C)c1ccccc1`: the diameter of the inhibition zone (DIZ) came out at 13 mm in test [1], 12 mm in test [2], 12 mm in test [3] and 13 mm in test [4].

Turning to `COc1ccc(-c2cc(Cc3ccccc3OC)/c(=N/N=C(\c3ccccc3)c3ccccc3C(=O)O)[nH]n2)cc1`, the diameter of the inhibition zone (DIZ) in test [1] was 17 mm; in test [2], 16 mm; in test [3], 17 mm; in test [4], 18 mm.

For `COc1ccccc1Cc1cc(-c2ccc(Cl)cc2)n[nH]/c1=N\N=C\C(O)C(O)C(O)CO` (configuration not stated), the diameter of the inhibition zone (DIZ) turned out to be 17 mm in test [1], 16 mm in test [2], 15 mm in test [3] and 16 mm in test [4].

As for `COc1ccc(-c2cc(Cc3ccccc3OC)/c(=N/N=C(\C)C(C)=O)[nH]n2)cc1`, the diameter of the inhibition zone (DIZ) in test [1], in test [2], in test [3] and in test [4] was 13 mm throughout.

For `COc1ccccc1Cc1cc(-c2ccc(C)cc2)n[nH]/c1=N/N=C/C(OC(C)=O)C(OC(C)=O)C(COC(C)=O)OC(C)=O` (configuration not stated), the diameter of the inhibition zone (DIZ) in test [1] came to 13 mm; in test [2] it was 13 mm; in test [3], 12 mm; in test [4], 13 mm.
